System: MS2 coat protein
Assay: apparent Kd, MS2 coat protein; higher = weaker binding; RNA-MaP array; FMN 200 µM where present
Procedure, shortened: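 Designs were transcribed by stalled E. coli RNA polymerase on Illumina sequencing-chip clusters. They were titrated with SNAP-549-labelled MS2 coat protein from 0.7 or 1.5 nM, doubling to 3 µM, in 100 mM Tris-HCl pH 7.5, 80 mM KCl, 4 mM MgCl2, BSA, DTT, yeast tRNA and Tween-20, without and then with constant ligand. The apparent Kd is the median of filtered per-cluster fits after normalisation of green signal to red-channel RNA signal and control-cluster median Fmax.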

[1] = designed as: OFF switch for flavin mononucleotide, no ligand
[2] = ligand present: flavin mononucleotide, designed as: OFF switch for flavin mononucleotide
[3] = designed as: ON switch for flavin mononucleotide, no ligand
[4] = ligand present: flavin mononucleotide, designed as: ON switch for flavin mononucleotide

GUAGGGUCAGGAUAUACGGGCGGGAGGAUGUAUUGUAGUUGGUAGAAGGGACAUGAGGAUCACCCAUGUGAGAA
apparent Kd [1]: 0.0343 µM | apparent Kd [2]: 0.0305 µM

GUUAGUAUCUAGGAUAUCUAGUACAUAGUAUCUAGAGAAGGAGAUACAUGAGGAUCACCCAUGUUCUGUGUUCU
apparent Kd [1]: 0.0254 µM | apparent Kd [2]: 0.0704 µM

UGGUACAUGGGAGGAUAUGGGUUGAUAACAUGAGGAUCACCCAUGUUAAAUUUUGCCGAAAGGCACUAGAAGGCCCAUGUACCU
apparent Kd [3]: 1.13 µM | apparent Kd [4]: 0.142 µM

GCAUGCAAGUAGAAGGACGGAUAUUUUGAAAACGUAGGAUAUACAGAAUCAUAUCCACAAGGUUACAUGAGGAUCACCCAUGUA
apparent Kd [1]: 0.00819 µM | apparent Kd [2]: 0.00808 µM

UCUUUGUUUGUGAGGAUAUCGGUGGGAUGGGUUGUCGAGAAGGCACAUGAGGAUCACCCAUGUGUGGGACAGCA
apparent Kd [1]: 0.0153 µM | apparent Kd [2]: 0.0152 µM

GUGCCUUGGGAGAAGGCAGUAUGCAAAGCAUUCUGAGGAUAUCCAUACCGGAAACGGACAUGAGGAUCACCCAUGUGGCACAAA
apparent Kd [3]: 0.0185 µM | apparent Kd [4]: 0.00752 µM

CCUCGACAUGAGGAUCACCCAUGUCAGGAUAUUGUGUUUUGGGUUUUUUACCUUUUGGCAAGAAGGGAUGUGUG
apparent Kd [1]: 0.0155 µM | apparent Kd [2]: 0.0191 µM

ACAUAAAUUCGAGGAUAUCGGUGAUAUAAUUUACGAGAAGGCGAUAAAUGUUAUAAACUUAUAGACAUGAGGAUCACCCAUGUA
apparent Kd [3]: 0.0351 µM | apparent Kd [4]: 0.0325 µM

UCAGUAGAGUCAGGAUAUACGAAAGAAGAUCCUUACAUGAGGAUCACCCAUGUAGAAGGGACUCUACUGUAAGUCGGAAACGAC
apparent Kd [1]: 0.129 µM | apparent Kd [2]: 0.192 µM

UGCAUGUGAGGAUAUGUGUACUGUCUUUUGUUUAGAUGUACACAGAAGGCACAUGAGGAUCACCCAUGUAGUAC
apparent Kd [1]: 0.126 µM | apparent Kd [2]: 0.0278 µM

CUGGUUGUCGUAGGAUAUGUAGGAUAUUCCUACAUGAGGAUCACCCAUGUUCGCAUGGAAGAAAGACAGAAGGACGAUGACCAG
apparent Kd [3]: 0.816 µM | apparent Kd [4]: 0.0502 µM

AAGCAUUGGCUUCUCAUCUACAUGAGGAUCACCCAUGUCGGGAGAAGGAGGCUUUGACGACUAGCCUAGGAUAUCCUAACGUGC
apparent Kd [1]: 0.00565 µM | apparent Kd [2]: 0.00615 µM

AAUAACAGAGGAUAUACUAUUUUAUGUGUUUGUUAUUUUAAACAUGAGGAUCACCCAUGUAGAAGGCUGAAUGA
apparent Kd [1]: 0.0264 µM | apparent Kd [2]: 0.0264 µM

GGCUACGUUUCGUAGCAGCUAGGUGAGGAUAUUCAAUUUUUCACAUGAGGAUCACCCAUGUAUGUGAAGAAGGCGCCUAGAAAC
apparent Kd [3]: 0.0112 µM | apparent Kd [4]: 0.00514 µM

GACAUGGGCUAGAAGGCCUAUCUAUUUAAGUACGAUUUAGAACAGCAUAGGAGGAUAUGGCUAACAUGAGGAUCACCCAUGUUC
apparent Kd [3]: 0.17 µM | apparent Kd [4]: 0.0392 µM

GUUUUUCCUCAUGUACAUGAGGAACAUGAGGAUCACCCAUGUAGAAGGAAUUUUUUUAAGUUUAGUUAGGAUAUACAUAUAUUG
apparent Kd [1]: 0.106 µM | apparent Kd [2]: 0.0715 µM

AACUCACAUGAGGAUCACCCAUGUGAGGAUAUAUUAUUAUGGCUGUUAUGCUGUAGUGGUAGAAGGCGCGUGAU
apparent Kd [1]: 0.0332 µM | apparent Kd [2]: 0.0287 µM

GCCAUCGCAUGAGGAUAUGGACAGCUUUGCUGUCCAGAAGGCAUGUCAAUAGACAUGAGGAUCACCCAUGUAGUUAAGAUGGCA
apparent Kd [3]: 0.771 µM | apparent Kd [4]: 0.0522 µM

CAGCGCUGUCGAGAGGAUAUGCGGUGAUGGACAUGAGGAUCACCCAUGUUAGCGAUAGCAUUACUGUAGAAGGCUCUACAGCUGC
apparent Kd [3]: 0.0306 µM | apparent Kd [4]: 0.013 µM

UUUUUUUUUAGAGGAUAUAUUGUGUGUUAUAUAAUAGAAGGCUAAACAUGUGACAUACACAUGAGGAUCACCCAUGUUUUGUUU
apparent Kd [3]: 0.0316 µM | apparent Kd [4]: 0.027 µM

UCGGCGCGAGGAUAUACGUUUGCUUUUUUUUGUUUUUGUGUACAUGAGGAUCACCCAUGUAGAAGGCGCGCCGC
apparent Kd [1]: 0.0181 µM | apparent Kd [2]: 0.0249 µM

UAUUUAAGAGGAUAUACAUGAGGAUCACCCAUGUAUAUUAAUAUACAUGAUUUUUUAUGUAGAAGGCUUGGGUA
apparent Kd [1]: 0.0255 µM | apparent Kd [2]: 0.0584 µM

UGUGGGAGUCAGAAGGAGUAUUCUACAUGAGGAUCACCCAUGUCUGGUACUAGGAUAUGGGUCUGGACGGACUAAGGUCCCGUA
apparent Kd [3]: 0.753 µM | apparent Kd [4]: 0.196 µM

AUACAUGAGGAUCACCCAUGUCAGCGGCAGUGCUGCAGAUCAAGAAGGGAUCCCGUGGGCCGGGAUCAGGAUAUUGAUCCUGCA
apparent Kd [3]: 0.105 µM | apparent Kd [4]: 0.0186 µM

AAAUUGUGAGGAUAUUCGAUGUACUCGGAGACGAGUAUAUCGGAGAAGGCACAUGAGGAUCACCCAUGUUCCUU
apparent Kd [1]: 0.0176 µM | apparent Kd [2]: 0.0926 µM

GCACUGGAUGUAGGAUAUCAGGACGAUAAGUCCUGAGAAGGACAUGAGGAUCACCCAUGUGAAUAAACCAGUGCAAAUAAUAUA
apparent Kd [1]: 0.0125 µM | apparent Kd [2]: 0.0323 µM

CAGGUCUGAGGAUAUCCAUCUUCCUACAUGAGGAUCACCCAUGUUUCCCUCUGGGUUUUCGGAGAAGGCAGUUUUU
apparent Kd [1]: 0.263 µM | apparent Kd [2]: 0.226 µM

AAAAGACAUGAGGAUCACCCAUGUAAAGACAUAGGAGGAUAUGUCUUGAAAAAAGACUUGACAGAAGGCCUUUGUC
apparent Kd [3]: 0.0238 µM | apparent Kd [4]: 0.0208 µM

AAGAAGUGAGGAUAUGUCUGUGCGAAAAAAAAAAAGUGCAGACAGAAGGCACAUGAGGAUCACCCAUGUCAAAA
apparent Kd [1]: 0.0255 µM | apparent Kd [2]: 0.0371 µM

UCGAGUCAUGAGAAGGACUGAUGUUACAUGAGGAUCACCCAUGUCAUGGGUAGGAUAUCAUUGACACGGCUGUACCUCUCUUAC
apparent Kd [3]: 0.196 µM | apparent Kd [4]: 0.0477 µM

UUCGUGCAGCAUUGCUGUACGCGUACAUGAGGAUCACCCAUGUAGGAUAUGGUAGGCAAAGCUUACUAGAAGGAUAUAGUGAUC
apparent Kd [1]: 0.109 µM | apparent Kd [2]: 0.114 µM

AGAAACUACGAGAAGGACAAAAACGGUGCCGCAAACAUGAGGAUCACCCAUGUAGGAUAUCGUAGUUUCAGGAUCGUGAGAUCA
apparent Kd [1]: 0.0142 µM | apparent Kd [2]: 0.0847 µM

GGAUAGGACAGAGGAUAUACGUGCUAAAGAUACUAGCAAAAUUUCCUCACAUGAGGAUCACCCAUGUAGAAGGCUGUCCUAUCG
apparent Kd [1]: 0.0178 µM | apparent Kd [2]: 0.466 µM

UAUAUAUAGGCAGGAUAUACAUGUAUAUAUAAUAUAUUAUAUAAUAUAACAUGAGGAUCACCCAUGUAGAAGGGCCAUAAUAUA
apparent Kd [1]: 0.0584 µM | apparent Kd [2]: 0.0837 µM

ACAUGAGGAUCACCCAUGUAAAAUGAAGAAGGUAUAUACUUGAGGAUCACCCAUGUACAUGGGAGUAAGGAUAUUCUAAUAAUU
apparent Kd [3]: 0.0132 µM | apparent Kd [4]: 0.0113 µM

AUAAUUUUAUAAUUCUAUUUAUUCAGAAGGCAUAACAUGAGGAUCACCCAUGUAAAUUAAUGUUAUGAGGAUAUGAUUUGGUUA
apparent Kd [1]: 0.0186 µM | apparent Kd [2]: 0.13 µM

AAAAAACAUGAGGAUCACCCAUGUAAAAAAAUGGGAGGAUAUACAAAAACGAAAGUCAAAGUAGAAGGCCUGAAAA
apparent Kd [3]: 0.119 µM | apparent Kd [4]: 0.0256 µM

CGCACUAUACAUGAGGAUCACCCAUGUUAACUUUAGCUAUUCAGAAGGCAUAAAUAGAGAUUAAAUGAGGAUAUGAUUAGUGCG
apparent Kd [3]: 0.0886 µM | apparent Kd [4]: 0.0283 µM

GGCUGCGAUGUGAAGGAUAUCCGCGUCUGGACAUGAGGAUCACCCAUGUAUGCUUGGAUCAUGCCGGAGAAGGUCACGAAUGAUU
apparent Kd [3]: 0.0381 µM | apparent Kd [4]: 0.0166 µM

AAUUUUUAACAGAAGGCGUUUAUAUUUAAGUUACGAGGAUAUGUAUAACAUGAGGAUCACCCAUGUAACAUGGAUAUUUAAUAA
apparent Kd [3]: 0.0103 µM | apparent Kd [4]: 0.00849 µM

AUAUAUAUUAGAGGAUAUGUGUUCAUGUUACAUGAGGAUCACCCAUGUUUAGGUUGAUUUAUCUUACAGAAGGCUAUACAAUCA
apparent Kd [1]: 0.0715 µM | apparent Kd [2]: 0.076 µM

GUCAGCUCGUGAGGAUAUACAACACUGCUUCGGCAGUGUAUUAAGAUCACAUGAGGAUCACCCAUGUAGAAGGGACGAGCUGAU
apparent Kd [1]: 0.0118 µM | apparent Kd [2]: 0.0207 µM

AAUGUGUCAGGAUAUUGUUAGUUUAGUUGUUUGUAUUAGUUCGAGAAGGGACAUGAGGAUCACCCAUGUUGUUU
apparent Kd [1]: 0.0302 µM | apparent Kd [2]: 0.0306 µM

AAAAGGUCAGGAUAUGCCCUCCUGGUGGAAAAGCCUGGUGGGCAGAAGGGACAUGAGGAUCACCCAUGUAAAAA
apparent Kd [1]: 0.0608 µM | apparent Kd [2]: 0.0818 µM

AGGAUCUCAGUCAGGAUAUGUGUCUUCAAAGUACGGCAGAAGGGACAUGAGGAUCACCCAUGUUAGCCACCUUU
apparent Kd [1]: 0.0266 µM | apparent Kd [2]: 0.0691 µM

ACAUGAGGAUCACCCAUGUAGAAUGGAGAAGGUAGAUACUUGUGACUCACCCAUGUACAUAGGACUAAGGAUAUUCUAAUAAUU
apparent Kd [3]: 0.0944 µM | apparent Kd [4]: 0.0542 µM

CAGUCUACAGGAUAUACAUGAGGAUCACCCAUGUUUAUCAACCUUCAGUAAUCCACAUGUAGAAGGGUAGACUG
apparent Kd [1]: 0.0197 µM | apparent Kd [2]: 0.0214 µM

UGGUGAAUUGAGAAGGGAACAGAUGUAGCUCCACAUGAGGAUCACCCAUGUUCAGGAUAUCAGUGCCCGACCUUGAGCGGUCGC
apparent Kd [1]: 0.00792 µM | apparent Kd [2]: 0.0118 µM

From the EternaBench riboswitch data
